Source: ChEMBL document CHEMBL1156966, “A new cytotoxic tambjamine alkaloid from the Azorean nudibranch Tambja ceutae” (Bioorg Med Chem Lett, 2010)

Experiments:
[1] = tested on: Caco-2; assay: Cytotoxicity against human Caco-2 cells after 48 hrs by MTT assay; format: functional, cell-based; conditions: Caco-2, 48 h
In short: (§1)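 Cells exposed 48 h to a range of concentrations, then counted. Viability and proliferation read by MTT, which measures mitochondrial dehydrogenase activity.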

[2] = tested on: HeLa; assay: Cytotoxicity against human HeLa cells after 48 hrs by MTT assay; format: functional, cell-based; in short: as §1
[3] = tested on: C6; assay: Cytotoxicity against rat C6 cells after 48 hrs by MTT assay; format: functional, cell-based; conditions: C6, 48 h; in short: as §1
[4] = tested on: H9c2; assay: Cytotoxicity against rat H9c2 cells after 48 hrs by MTT assay; format: cell-based; conditions: H9c2, 48 h; in short: as §1
[5] = tested on: 3T3-L1; assay: Cytotoxicity against mouse 3T3L1 cells after 48 hrs by MTT assay; format: cell-based; conditions: 3T3-L1, 48 h; in short: as §1

Q: How did the IC50 [1] turn out when `COC1=CC(c2ccc[nH]2)=N/C1=C/c1[nH]c(-c2ccc[nH]2)cc1OC` was run?
A: 91 µM

Q: And the IC50 [2]?
A: 70 µM

Q: And the IC50 [3]?
A: 7 µM

Q: And the IC50 [4]?
A: 107 µM

Q: What about the IC50 [5] of the same molecule?
A: 24 µM

Q: With `COC1=CC(c2ccc[nH]2)=N/C1=C\NCCC(C)C` [TAMBJAMINE K] as the molecule, how does the IC50 [1] read?
A: 0.0035 µM

Q: And the IC50 [2]?
A: 14.6 µM

Q: And the IC50 [3]?
A: 14 µM

Q: And the IC50 [4]?
A: 2.7 µM

Q: And the IC50 [5]?
A: 19 µM
